M4 ag: human M4 muscarinic receptor agonists, primary screen, CHO-K1 cells, Fluo-8 calcium fluorescence; Muscarinic acetylcholine receptor M4 (Homo sapiens), P08173; CHO-K1 hM4/Gqi5; vehicle 0%, full acetylcholine response 100%; activation, % at 3 µM; hit rate 0.14% among 360,000; AID 624127, 2012;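 active = activation above the run mean over all test wells plus 3 SD, cut at about 32% in these data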;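 note: peak over basal fluorescence ratio per well then scaled between controls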
CHRM5 antagonist: human M5 muscarinic receptor antagonists, primary screen, CHO cells, Fluo-8 calcium fluorescence. Muscarinic acetylcholine receptor M5 (Homo sapiens), P08912. inhibition, % at 3 µM. CHO-hM5 cells, ACh EC80. AID 624040, 2012. hit rate 0.59% among 360,000;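 active = inhibition above a per-plate cutoff, the mean of that plate's test compounds plus 3 SD, cut at about 27% in these data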
Target sequence (P08912 whole entry, looked up): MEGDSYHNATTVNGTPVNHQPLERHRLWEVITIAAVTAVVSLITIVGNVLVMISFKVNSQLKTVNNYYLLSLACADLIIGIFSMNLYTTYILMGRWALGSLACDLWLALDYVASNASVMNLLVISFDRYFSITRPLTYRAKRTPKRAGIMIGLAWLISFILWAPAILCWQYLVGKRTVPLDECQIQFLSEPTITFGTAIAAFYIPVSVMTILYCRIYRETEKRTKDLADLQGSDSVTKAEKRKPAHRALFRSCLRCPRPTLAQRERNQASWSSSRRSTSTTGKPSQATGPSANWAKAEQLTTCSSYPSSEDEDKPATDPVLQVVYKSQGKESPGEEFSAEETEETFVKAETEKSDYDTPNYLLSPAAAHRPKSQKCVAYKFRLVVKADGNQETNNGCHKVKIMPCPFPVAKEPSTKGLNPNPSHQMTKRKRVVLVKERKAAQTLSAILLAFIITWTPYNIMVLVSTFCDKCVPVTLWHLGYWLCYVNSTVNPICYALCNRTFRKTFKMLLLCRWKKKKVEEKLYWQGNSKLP
M4 antag: human M4 muscarinic receptor antagonists, primary screen, CHO cells, Fluo-8 calcium fluorescence | Muscarinic acetylcholine receptor M4 (Homo sapiens), P08173 | CHO-hM4 cells, ACh EC80 | inhibition, % at 3 µM | hit rate 0.73% among 360,000 | AID 624125, 2012;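 active = inhibition above its plate's cutoff, the mean inhibition of sample wells plus 3 SD, cut at about 27% in these data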
CHRM5 PAM: human M5 muscarinic receptor positive allosteric modulators, primary screen, CHO-K1 cells, Fluo-8 calcium fluorescence; Muscarinic acetylcholine receptor M5 (Homo sapiens), P08912; CHO-K1 hM5, ACh EC20 PAM; 0% = ACh EC20, 100% = ACh EC100; activation, % at 3 µM; hit rate 0.3% among 360,000;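 active = activation above the run cutoff, the mean activation of all test compounds plus 3 SD, cut at about 18% in these data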
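Test system: CHO-K1 hM5 cells / Doses: single-point, 3 µM nominal / Times: Post-acetylcholine fluorescence recording 140 s / Technique: Fluo-8 calcium fluorescence / Measure: Max/basal fluorescence ratio as % of EC20–EC100 ACh window / Benchmarks: low control EC20 acetylcholine (0%), high control EC100 acetylcholine (100%) / Replicates: one well per compound, no replicates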
M5 ag: human M5 muscarinic receptor agonists, primary screen, CHO-K1 cells, Fluo-8 calcium fluorescence. hit rate 0.19% among 360,000. CHO-K1 hM5 cells; 0% DMSO wells, 100% maximal acetylcholine response. activation, % at 3 µM. Muscarinic acetylcholine receptor M5 (Homo sapiens), P08912;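 active = activation above the run's mean over test compounds plus 3 SD, cut at about 23% in these data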;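 note: signal is peak over basal fluorescence ratio across the kinetic read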
M4 PAM: human M4 muscarinic receptor positive allosteric modulators, primary screen, CHO-K1 cells, Fluo-8 calcium fluorescence | CHO-K1 hM4/Gqi5, ACh EC20; 0% = ACh EC20, 100% = maximal ACh | activation, % at 3 µM | hit rate 0.4% among 360,000 | AID 624126, 2012;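 active = activation above its plate's cutoff, the mean activation of sample wells plus 3 SD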
Numbers stand for hits; n = inactive. In the library only some 1.9% were active in any assay of this set; here they are far more common.

SMILES | M4 ag | CHRM5 antagonist | M4 antag | CHRM5 PAM | M5 ag | M4 PAM
O=C1OC(c2ccc(Br)cc2)=N/C1=C\N1CC2CC(C1)c1cccc(=O)n1C2 (stereo unspecified) | n | n | n | n | n | n
CC[N+](CC)(CC)CCCOC(=O)C(O)(c1ccccc1)C1CCCCC1 (stereo unspecified) | n | 99.1 | 98.6 | n | n | n
CC(NC(=O)N1CC1(C)C)c1ccccc1 (stereo unspecified) | n | n | n | n | n | n
O=C1OC(c2ccc(Cl)cc2)=N/C1=C\N1CC2CC(C1)c1cccc(=O)n1C2 (stereo unspecified) | n | n | n | 22.0 | n | n
CCCC[n+]1cc(/N=C(\[O-])OC)on1 | n | n | n | 36.3 | n | n
CCOCC1(CCc2ccccc2)C(=O)NC(=S)NC1=O | n | n | n | n | n | n
CC(C)COC(=O)c1ccccc1C(=O)OCC(C)C | n | n | n | n | n | n
CCC[N+]12CCC(CC1)C(=C(c1ccccc1)c1ccccc1)C2 | n | 93.7 | 57.0 | n | n | n
COc1ccccc1N1C(=O)NC(=O)C(CCc2ccncc2)(CCc2ccncc2)C1=O | n | n | n | 27.6 | n | n
O=C(C(=O)N1CCOCC1)c1cn(Cc2ccc(F)cc2)c2ccccc12 | n | n | n | n | n | n
CN(C)CC1CSCCC1(O)c1ccc(C(F)(F)F)cc1 (stereo unspecified) | n | n | n | n | n | n
O=C(O)C1CC2(Cl)C(Cl)=C(Cl)C1(Cl)C2(Cl)Cl (stereo unspecified) | n | n | n | n | n | n
O=[N+]([O-])/C=C/c1c(Cl)cccc1Cl | n | 28.6 | n | n | n | n
Cc1ccccc1NS(=O)(=O)c1ccc(OCC(=O)N2CCN(C)CC2)cc1 | n | n | n | n | n | n
CCCC[N+]12CCC(CC1)C(=C(c1ccccc1)c1ccccc1)C2 | n | 72.0 | 56.9 | n | n | n
CCCc1nc2ccc(Br)cc2c(=O)n1-c1ccc([N+](=O)[O-])c(C(F)(F)F)c1 | n | 27.2 | n | n | n | n
O=c1[nH]c(=O)n(C2CCCCC2)c(O)c1/C=C/C=Nc1ccccc1 | n | n | n | n | 28.0 | n
CC(C)[N+](C)(CCC(C(N)=O)(c1ccccc1)c1ccccc1)C(C)C | n | 98.7 | 99.7 | n | n | n
CN(C)CC#CCC(O)(c1ccccc1)C1CCCC1 (stereo unspecified) | n | 94.3 | 87.2 | n | n | n
COc1ccc(-n2c(O)c(/C=C/C=Nc3ccccc3)c(=O)[nH]c2=O)cc1 | n | n | n | n | 24.2 | n
O=C(c1cccs1)C1CN2CCC1CC2 (stereo unspecified) | n | n | n | n | n | n
O=P(O)(O)Oc1ccccc1P(=O)(c1ccccc1)c1ccccc1 | n | n | n | n | n | n
CC12CC(O)C3C(CCC4=CC(=O)CCC43C)C1CCC2=O (stereo unspecified) | n | n | n | n | n | n
C=C1N2CCC(CC2)C1(O)c1ccc(C)c(C)c1 (stereo unspecified) | n | 33.4 | n | n | n | n
CCOC(=O)[C@]12Cc3cc(OC)ccc3[C@H]1N(C1CCCCC1)C(=O)c1cc(OC)ccc12 | n | n | n | n | n | n
SMILES | M4 ag | CHRM5 antagonist | M4 antag | CHRM5 PAM | M5 ag | M4 PAM
CCc1nc2ccc(Br)cc2c(=O)n1-c1ccccc1C(F)(F)F | n | n | n | n | n | n
OCC[N+]12CCC(CC1)C(C(O)(c1ccccc1)c1ccccc1)C2 (stereo unspecified) | n | n | n | n | n | n
C[C@](N)(CCP(=O)(O)O)C(=O)O | n | n | n | n | n | n
C[CH2][Hg][S]c1ccccc1C(=O)O | n | n | 35.9 | n | n | 33.4
CCOC(=O)[C@]12Cc3cc(C)ccc3[C@H]1N(C1CCCCC1)C(=O)c1cc(OC)ccc12 | n | n | 64.6 | n | 50.1 | n
CCOC(=O)[C@]12Cc3cc(C)ccc3[C@H]1N(C(C)C)C(=O)c1ccccc12 | n | n | n | 22.0 | n | n
O=c1[nH]c(=O)n(-c2ccccc2)c(O)c1/C=C/C=Nc1ccccc1 | n | n | n | n | n | n
c1ccc2c[n+](CCCCCCCCCC[n+]3ccc4ccccc4c3)ccc2c1 | n | n | 26.8 | n | n | n
COc1cc(/C=C(/C)[N+](=O)[O-])ccc1OCc1ccccc1Cl | n | 27.1 | 29.2 | n | n | n
OC(CC#CCN1CCCCCC1)(c1ccccc1)C1CCCC1 (stereo unspecified) | n | 83.8 | 90.7 | n | n | n
CC1(C(O)(C#CCN2CCCCC2)c2ccccc2)CCCC1 (stereo unspecified) | n | 99.4 | 98.7 | n | n | n
O=C(O)C1CN2CCC1CC2 (stereo unspecified) | n | n | n | n | 36.5 | n
CC(=O)OC(C)(C)/C=C/C(=O)C(C)(O)C1C(O)CC2(C)C3CC=C4C(CC(O)C(=O)C4(C)C)C3(C)C(=O)CC12C (stereo unspecified) | n | n | n | n | n | 16.2
Cc1nn(Cc2ccccc2Cl)c(C)c1C(=O)OCC(=O)NC1CCCC(C)C1C (stereo unspecified) | n | n | n | n | n | n
O=C(c1cc(F)ccc1F)C1CCCN(CCCc2ccccc2)C1 (stereo unspecified) | n | n | 31.6 | n | n | n
O=C(COC(=O)Cc1ccccc1)NC(=O)NC1CCCCC1 | n | n | n | n | n | n
CCOP(=O)(OCC)Oc1cc(C)c(N(C)C)c(C)c1 | n | n | n | n | n | n
c1ccc(CN2Cc3ccccc3-n3nncc3C2)nc1 | n | n | n | n | n | n
CCC(=O)C(CCN1CCOCC1)(c1ccccc1)c1ccccc1 | n | n | n | n | n | n
Cc1cc(C)c(Cn2c(C(=O)O)c(C=O)c3ccccc32)c(C)c1 | n | n | n | n | n | n
C(#CCN1CCCCC1)COCc1ccccc1 | n | n | n | n | n | n
CCOC(=O)[C@]12Cc3cc(C)ccc3[C@H]1N(Cc1ccccc1)C(=O)c1ccccc12 | n | n | n | n | n | n
CN1CCN(c2ccc([N+](=O)[O-])c(SCCO)c2)CC1 | n | n | n | n | n | n
